Experimental data as given in ChEMBL document CHEMBL1139285, “TRAIL-enhancing activity of Erythrinan alkaloids from Erythrina velutina” (Bioorg Med Chem Lett, 2009).
In brackets after ≈: the same amount, converted by molar mass.

Assays:
Jurkat [1] = assay: Growth inhibition of human Jurkat cells; format: functional, cell-based
Jurkat [2] = assay: Growth inhibition of human Jurkat cells at 50 ug/mL; format: functional
Jurkat [3] = assay: Cytotoxicity against human Jurkat cells in presence and relative to TRAIL; format: functional, cell-based
Method in brief: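 Jurkat cell proliferation test run with each isolate in combination with TRAIL, to measure enhancement of TRAIL cytotoxicity; values expressed relative to the cell proliferation rate at 0.125.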

Jurkat [4] = assay: Cytotoxicity against human Jurkat cells in presence and relative to TRAIL at 50 ug/mL; format: functional
Method in brief: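 Proliferation assay in Jurkat cells exposed to each isolated alkaloid together with TRAIL. Results are expressed relative to the cell proliferation rate at […].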

Row | Structure (SMILES) | IC50 (Jurkat [1]) | inhibition at 50 µg/mL (Jurkat [2]) | IC50 (Jurkat [3]) | inhibition at 50 µg/mL (Jurkat [4])
1 | C[N+](C)(C)[C@H](Cc1c[nH]c2ccccc12)C(=O)[O-] [HYPAPHORINE] | > 50 µg/mL | 5.8% | > 50 µg/mL | 20%
2 | COc1cc2c(cc1O)CC[N+]1([O-])CC=C3C=C[C@H](OC)C[C@]321 (stereo not given in full) | > 50 µg/mL | 2.4% | > 50 µg/mL | 18.9%
3 | COC(=O)c1cc2c(cn1)CCN1CC=C3C=C[C@H](OC)C[C@]321 [ERYMELANTHINE] | > 50 µg/mL | 1.1% | > 50 µg/mL | 24.2%
4 | COc1cc2c(cc1OC)[C@]13C[C@@H](OC)C=CC1=CCN3CC2 [ERYSOTRINE] | > 50 µg/mL | 45% | 7.2 µg/mL (≈ 23 µM) | –
5 | CC[C@]1(O)C[C@H]2CN(CCc3c([nH]c4ccccc34)[C@@](C(=O)OC)(c3cc4c(cc3OC)N(C=O)[C@H]3[C@@](O)(C(=O)OC)[C@H](OC(C)=O)[C@]5(CC)C=CCN6CC[C@]43[C@@H]65)C2)C1 [VINCRISTINE] | 0.0031 µg/mL (≈ 0.00376 µM) | – | – | –
6 | CO[C@H]1C=CC2=CC(=O)N3CCc4cc5c(cc4[C@]23C1)OCO5 | > 50 µg/mL | 37% | 22 µg/mL (≈ 70.7 µM) | –
7 | COc1cc2c(cc1O)[C@]13C[C@@H](OC)C=CC1=CCN3CC2 [ERYSOVINE] | 24 µg/mL (≈ 80.2 µM) | – | 14.2 µg/mL (≈ 47.4 µM) | –
8 | COc1cc2c(cc1O[C@@H]1O[C@H](CO)[C@@H](O)[C@H](O)[C@H]1O)CCN1CC=C3C=C[C@H](OC)C[C@]321 [GRYCOERYSODINE] | > 50 µg/mL | 4.7% | 44 µg/mL (≈ 95.3 µM) | –
9 | CO[C@H]1C=CC2=CCN3CCc4cc5c(cc4[C@]23C1)OCO5 [ERYTHRALINE] | 23 µg/mL (≈ 77.3 µM) | – | 5 µg/mL (≈ 16.8 µM) | –
10 | O=c1cc(-c2ccc(O)cc2)oc2cc(O)cc(O)c12 [APIGENIN] | 30 µg/mL (≈ 111 µM) | – | 6.7 µg/mL (≈ 24.8 µM) | –
11 | COc1cc2c(cc1O)CCN1CC=C3C=C[C@H](OC)C[C@]321 [ERYSODINE] | 10.8 µg/mL (≈ 36.1 µM) | – | 4.9 µg/mL (≈ 16.4 µM) | –
